Data set [1] is described as follows: Safety index, IC50 for transformed human kidney epithelial cells to IC50 for Entamoeba histolytica HM1:IMSS.
In the next data set the test system is Entamoeba histolytica. Briefly: Antiamoebic activity against Entamoeba histolytica HM1:IMSS after 72 hrs by microplate method. It is filed as functional, organism-based. The essentials:
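E. histolytica HM1:IMSS trophozoites in a microplate assay. Samples in DMSO plus medium (1 mg/mL), diluted to 0.1 mg/mL, then twofold serial dilutions. Inoculum 1.7 × 10^4 amoebae/well (viability by trypan blue), N2-gassed, 37 °C for 72 h. Cells methanol-fixed, eosin-stained, dye released in 0.1 N NaOH, OD 490 nm. % inhibition vs untreated control against log dose; IC50 by linear regression.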

The next data set concerns HEK293 (human). As to the kind of experiment: Cytotoxicity against human HEK293 cells after 44 hrs by MTT assay. The conditions noted are these: HEK293, 44 h. (Formazan colour is commonly taken as a measure of viable cells.)
Data set [2] can be described thus: Safety index, IC50 for human […] to IC50 for Entamoeba histolytica HM1:IMSS. Format: toxicity, cell-based. The conditions noted are these: read-out: Ratio IC50. The essentials: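 Safety index = IC50 in human kidney epithelial cells (MTT, 44 h + 4 h) divided by IC50 against E. histolytica HM1:IMSS (microplate eosin assay, 72 h).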

14 molecules from ChEMBL document CHEMBL1140973, “New Pd(II) complexes of the synthesized 1-N-substituted thiosemicarbazones of 3-indole carboxaldehyde: characterization and antiamoebic assessment against E. histolytica” (Eur J Med Chem, 2008) can be followed below.

Broadly, the IC50 is the midpoint of a concentration-inhibition curve. Higher therefore signals lower potency. With `NC(=S)N/N=C\c1c[nH]c2ccccc12`, the selectivity ratio in data set [1] is more than 8.68. The IC50 in the data set on Entamoeba histolytica was 11.5 µM; in the data set on HEK293 (human), more than 100 µM.
Turning to `Fc1ccc(NC(=S)N/N=C\c2c[nH]c3ccccc23)c(F)c1`, the IC50 in the data set on Entamoeba histolytica was 6.05 µM. In data set [2], the selectivity ratio is more than 16.5.
As for `Cc1ccc(NC(=S)N/N=C\c2c[nH]c3ccccc23)cc1`, the selectivity ratio in data set [1] is more than 30.8. The IC50 in the data set on Entamoeba histolytica was 3.25 µM; in the data set on HEK293 (human), more than 100 µM.
The corresponding values for `Cc1ccccc1NC(=S)N/N=C\c1c[nH]c2ccccc12` are more than 48.8, 2.05 µM and more than 100 µM.
`CN(Cc1ccccc1)C(=S)N/N=C\c1c[nH]c2ccccc12`: the selectivity ratio in data set [1] was more than 40.6. For the same molecule, the figures for the IC50 in the data set on Entamoeba histolytica and with HEK293 (human) were 2.46 µM and more than 100 µM, respectively.
In the case of `CCCNC(=S)N/N=C\c1c[nH]c2ccccc12`, in data set [1], the selectivity ratio is more than 14.6. The IC50 is 6.84 µM with Entamoeba histolytica and more than 100 µM with HEK293 (human).
In the same order, the values of `CC(C)NC(=S)N/N=C\c1c[nH]c2ccccc12` are more than 13.1, 7.64 µM and more than 100 µM.
For the molecule `CC(C)CNC(=S)N/N=C\c1c[nH]c2ccccc12`, the selectivity ratio in data set [1] is more than 17.4. In addition, the figures for the IC50 in the data set with Entamoeba histolytica and with HEK293 (human) were 5.76 µM and more than 100 µM, respectively.
Consider `CCCCN(C)C(=S)N/N=C\c1c[nH]c2ccccc12`, for which, in data set [1], the selectivity ratio was more than 18.2. Besides, the IC50 in the data set with Entamoeba histolytica is 5.5 µM; in the data set on HEK293 (human), more than 100 µM.
In the same order, the values of `CCN(CC)C(=S)N/N=C\c1c[nH]c2ccccc12` are more than 38.8, 2.58 µM and more than 100 µM.
Consider `CCCCNC(=S)N/N=C\c1c[nH]c2ccccc12`, for which, in data set [1], the selectivity ratio is more than 24.4. The IC50 in the data set on Entamoeba histolytica is 4.09 µM; in the data set with HEK293 (human), more than 100 µM.
In the same order, the values of `S=C(NCc1ccccc1Cl)N/N=C\c1c[nH]c2ccccc12` are more than 30.5, 3.28 µM and more than 100 µM.
Turning to `Cc1cccc(NC(=S)N/N=C\c2c[nH]c3ccccc23)c1`, the selectivity ratio in data set [1] was more than 77.5. In addition, the IC50 with Entamoeba histolytica was 1.29 µM; with HEK293 (human), more than 100 µM.
As to `Cc1ncc([N+](=O)[O-])n1CCO` [METRONIDAZOLE], in data set [1], the selectivity ratio was more than 55.2. In the data set with HEK293 (human), this molecule displayed a half-maximal inhibitory concentration (IC50) of more than 100 µM.
